Measurements: ChEMBL document CHEMBL1129660, “Studies on 6-aminoquinolones: synthesis and antibacterial evaluation of 6-amino-8-methylquinolones” (J Med Chem, 1996)
Values after ≈ are worked out from the molar mass of the structure shown.

Tests used:
Type in all cases: functional
Escherichia coli [1] = assay: Antibacterial activity tested against Escherichia coli ATCC 8739
Outline: (§1)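 MICs (µg/mL) determined by conventional agar dilution against a panel of eight Gram-negative and five Gram-positive reference strains.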

Escherichia coli [2] = assay: Antibacterial activity tested against Escherichia coli ISF 432; outline: as §1
Enterobacter cloacae = assay: Antibacterial activity tested against Enterobacter cloacae OMNFI 174
Bacteria = assay: Geometric mean of antibacterial activity (Gram +ve bacteria) of the compound
Outline: (§2)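 Geometric means calculated from agar-dilution MICs (µg/mL), taken separately across the five Gram-positive and the eight Gram-negative panel strains.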

[3] = Geometric mean of antibacterial activity (Gram -ve bacteria) of the compound; outline: as §2
Klebsiella pneumoniae = assay: Antibacterial activity tested against Klebsiella pneumoniae (Klebsiella pneumoniae) ATCC 10031; outline: as §1
Proteus vulgaris = assay: Antibacterial activity tested against Proteus vulgaris CNUR 5; outline: as §1
Providencia stuartii = assay: Antibacterial activity tested against Providencia stuartii CNUR 5; outline: as §1
Pseudomonas aeruginosa = assay: Antibacterial activity tested against P. ae (Pseudomonas aeruginosa) ATCC 9027; outline: as §1
Shigella = assay: Antibacterial activity tested against Shigella enteritidis; outline: as §1
Staphylococcus aureus [4] = assay: Antibacterial activity against Staphylococcus aureus ATCC 6538; outline: as §1
Staphylococcus aureus [5] = assay: Antibacterial activity against Staphylococcus aureus MPR 5; outline: as §1
Enterococcus faecalis [6] = assay: Antibacterial activity tested against Streptococcus faecalis LEP Br; outline: as §1
[7] = test system: Staphylococcus epidermidis; assay: Antibacterial activity tested against Staphylococcus epidermidis CPHL A2; outline: as §1
[8] = test system: Staphylococcus epidermidis; assay: Antibacterial activity tested against Staphylococcus epidermidis HCF Berset C; outline: as §1
Enterococcus faecium = assay: Antibacterial activity tested against Enterococcus faecium; Range is 0.13-2 ug/mL
Enterococcus faecalis [9] = assay: Antibacterial activity tested against Enterococcus faecalis; Range is 0.13-0.25 ug/mL
Escherichia coli [10] = assay: Inhibitory activity against gyrase supercoiling activity from Escherichia coli
Outline: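 Inhibition of DNA gyrase supercoiling activity, by a previously described protocol with slight modifications. IC50 derived by densitometric quantification of the supercoiled DNA peak in an agarose gel.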

Staphylococcus aureus [11] = assay: Antibacterial activity tested against Staphylococcus aureus Methicillin-and Ciprofloxacin resistants; Range is 1-2 ug/mL
Streptococcus pneumoniae = assay: Antibacterial activity tested against Streptococcus pneumoniae; Range is 1-2 ug/mL
Staphylococcus aureus [12] = assay: Antibacterial activity tested against Staphylococcus aureus; Range is 0.016-0.13 ug/mL

MIC (Escherichia coli [1]) | MIC (Escherichia coli [2]) | MIC (Enterobacter cloacae) | MIC (Klebsiella pneumoniae) | MIC (Proteus vulgaris) | MIC (Providencia stuartii) | MIC (Shigella) | MIC (Staphylococcus aureus [4]) | MIC (Staphylococcus aureus [5]) | MIC (Enterococcus faecalis [6]) | MIC [7] | MIC [8] | SMILES | Geometric mean (Bacteria) | Geometric mean [3] | MIC (Pseudomonas aeruginosa) | other results
32 µg/mL (≈ 97.7 µM) | 1 µg/mL (≈ 3.05 µM) | 64 µg/mL (≈ 195 µM) | 0.5 µg/mL (≈ 1.53 µM) | > 128 µg/mL | 64 µg/mL (≈ 195 µM) | 64 µg/mL (≈ 195 µM) | 4 µg/mL (≈ 12.2 µM) | 4 µg/mL (≈ 12.2 µM) | 64 µg/mL (≈ 195 µM) | 16 µg/mL (≈ 48.9 µM) | 16 µg/mL (≈ 48.9 µM) | Cc1c(N2CCCC2)c(N)cc2c(=O)c(C(=O)O)cn(C3CC3)c12 | 12.12 | 22.627 | > 128 µg/mL | –
0.03 µg/mL (≈ 0.0835 µM) | 0.03 µg/mL (≈ 0.0835 µM) | 0.03 µg/mL (≈ 0.0835 µM) | 0.03 µg/mL (≈ 0.0835 µM) | 2 µg/mL (≈ 5.56 µM) | 2 µg/mL (≈ 5.56 µM) | 0.03 µg/mL (≈ 0.0835 µM) | 0.06 µg/mL (≈ 0.167 µM) | 0.03 µg/mL (≈ 0.0835 µM) | 1 µg/mL (≈ 2.78 µM) | 0.25 µg/mL (≈ 0.696 µM) | 0.25 µg/mL (≈ 0.696 µM) | Cc1c(N2CCN(C)CC2)c(F)cc2c(=O)c(C(=O)O)cn(C3CC3)c12 | 0.162 | 0.145 | 2 µg/mL (≈ 5.56 µM) | –
0.5 µg/mL (≈ 1.35 µM) | 0.5 µg/mL (≈ 1.35 µM) | 16 µg/mL (≈ 43.3 µM) | 0.5 µg/mL (≈ 1.35 µM) | > 128 µg/mL | 8 µg/mL (≈ 21.7 µM) | 16 µg/mL (≈ 43.3 µM) | 0.5 µg/mL (≈ 1.35 µM) | 0.5 µg/mL (≈ 1.35 µM) | 16 µg/mL (≈ 43.3 µM) | 1 µg/mL (≈ 2.71 µM) | 1 µg/mL (≈ 2.71 µM) | Cc1c(N2CCCC(C)(C)C2)c(N)cc2c(=O)c(C(=O)O)cn(C3CC3)c12 | 1.132 | 6.17 | 64 µg/mL (≈ 173 µM) | –
2 µg/mL (≈ 5.63 µM) | 0.03 µg/mL (≈ 0.0844 µM) | 1 µg/mL (≈ 2.81 µM) | 0.03 µg/mL (≈ 0.0844 µM) | 32 µg/mL (≈ 90 µM) | 0.5 µg/mL (≈ 1.41 µM) | 1 µg/mL (≈ 2.81 µM) | 0.125 µg/mL (≈ 0.352 µM) | 0.125 µg/mL (≈ 0.352 µM) | 2 µg/mL (≈ 5.63 µM) | 0.25 µg/mL (≈ 0.703 µM) | 0.2 µg/mL (≈ 0.563 µM) | Cc1c(N2CCCCCC2)c(N)cc2c(=O)c(C(=O)O)cn(C3CC3)c12 | 0.275 | 0.763 | 4 µg/mL (≈ 11.3 µM) | –
1 µg/mL (≈ 2.71 µM) | 0.5 µg/mL (≈ 1.35 µM) | 64 µg/mL (≈ 173 µM) | 0.5 µg/mL (≈ 1.35 µM) | > 128 µg/mL | 16 µg/mL (≈ 43.3 µM) | 64 µg/mL (≈ 173 µM) | 1 µg/mL (≈ 2.71 µM) | 1 µg/mL (≈ 2.71 µM) | 32 µg/mL (≈ 86.6 µM) | 2 µg/mL (≈ 5.41 µM) | 4 µg/mL (≈ 10.8 µM) | CNc1cc2c(=O)c(C(=O)O)cn(C3CC3)c2c(C)c1N1CCC(C)CC1 | 3.031 | 11.313 | > 128 µg/mL | –
0.125 µg/mL (≈ 0.364 µM) | 0.06 µg/mL (≈ 0.175 µM) | 0.125 µg/mL (≈ 0.364 µM) | 0.03 µg/mL (≈ 0.0874 µM) | 64 µg/mL (≈ 186 µM) | 2 µg/mL (≈ 5.82 µM) | 0.125 µg/mL (≈ 0.364 µM) | 4 µg/mL (≈ 11.6 µM) | 4 µg/mL (≈ 11.6 µM) | 32 µg/mL (≈ 93.2 µM) | 4 µg/mL (≈ 11.6 µM) | 4 µg/mL (≈ 11.6 µM) | CN1CCN(c2nc3c(cc2N)c(=O)c(C(=O)O)cn3C2CC2)CC1 | 6.063 | 0.416 | 2 µg/mL (≈ 5.82 µM) | –
0.03 µg/mL (≈ 0.0876 µM) | 0.03 µg/mL (≈ 0.0876 µM) | 0.25 µg/mL (≈ 0.73 µM) | 0.03 µg/mL (≈ 0.0876 µM) | 32 µg/mL (≈ 93.5 µM) | 16 µg/mL (≈ 46.7 µM) | 0.25 µg/mL (≈ 0.73 µM) | 16 µg/mL (≈ 46.7 µM) | 16 µg/mL (≈ 46.7 µM) | 32 µg/mL (≈ 93.5 µM) | 4 µg/mL (≈ 11.7 µM) | 4 µg/mL (≈ 11.7 µM) | CC1CN(c2cc3c(cc2N)c(=O)c(C(=O)O)cn3C2CC2)CCN1 (stereo unspecified) | 10.556 | 0.451 | 2 µg/mL (≈ 5.84 µM) | –

SMILES | MIC (Escherichia coli [1]) | MIC (Escherichia coli [2]) | MIC (Enterobacter cloacae) | MIC (Klebsiella pneumoniae) | MIC (Proteus vulgaris) | MIC (Providencia stuartii) | MIC (Shigella) | MIC (Staphylococcus aureus [4]) | MIC (Staphylococcus aureus [5]) | MIC (Enterococcus faecalis [6]) | MIC [7] | MIC [8] | Geometric mean (Bacteria) | Geometric mean [3] | MIC (Pseudomonas aeruginosa) | other results
Cc1c(N2CCC(C)CC2)c(N)cc2c(=O)c(C(=O)O)cn(C3CC3)c12 | 0.03 µg/mL (≈ 0.0844 µM) | 0.03 µg/mL (≈ 0.0844 µM) | 0.5 µg/mL (≈ 1.41 µM) | 0.03 µg/mL (≈ 0.0844 µM) | 8 µg/mL (≈ 22.5 µM) | 0.5 µg/mL (≈ 1.41 µM) | 0.5 µg/mL (≈ 1.41 µM) | 0.06 µg/mL (≈ 0.169 µM) | 0.06 µg/mL (≈ 0.169 µM) | 0.5 µg/mL (≈ 1.41 µM) | 0.125 µg/mL (≈ 0.352 µM) | 0.125 µg/mL (≈ 0.352 µM) | 0.122 | 0.268 | 1 µg/mL (≈ 2.81 µM) | MIC (Enterococcus faecium): 0.13 µg/mL (≈ 0.366 µM); MIC (Enterococcus faecalis [9]): 0.13 µg/mL (≈ 0.366 µM); IC50 (Escherichia coli [10]): 5.86 µg/mL (≈ 16.5 µM); MIC (Staphylococcus aureus [11]): 1 µg/mL (≈ 2.81 µM); MIC (Streptococcus pneumoniae): 1 µg/mL (≈ 2.81 µM); MIC (Staphylococcus aureus [12]): 0.016 µg/mL (≈ 0.045 µM)
